Here are results for one molecule from BindingDB's records for doi:10.1016/j.bmc.2019.03.050 (University of Illinois At Chicago, 2019).

Experiment [1] addresses T1, Replicase polyprotein 1ab (Middle East respiratory syndrome-related coronavirus (isolate United Kingdom/H123990006/2012), UniProt K9N7C7). In words: Competitive-inhibition of MERS-CoV papain-like protease using varying levels of Z-Arg-Leu-Arg-Gly-Gly-AMC as substrate by Dixon-plot analysis.
For experiment [2], the target named is T1, Replicase polyprotein 1ab. In words: Inhibition of MERS-CoV papain-like protease using Z-Arg-Leu-Arg-Gly-Gly-AMC as substrate preincubated for 5 mins followed by substrate addition and measured for 10 mins by fluorescence assay.
Experiment [3] concerns the target T1, Replicase polyprotein 1ab. In words: Binding affinity to MERS-CoV papain-like protease by SPR analysis. Put shortly: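 SPR on Biacore T200. Enzyme at 50 µg/mL in 10 mM sodium acetate pH 5.5 amine-coupled to CM5 chip (~10,000 RU); blank flow cells as reference. Compounds 0-50 µM (2-fold series) in PBSP + 0.5 mM TCEP, 2% DMSO, 30 µL/min, 25°C; double-referenced. KD from steady-state responses fit to rectangular hyperbola; rate constants from global 1:1 Langmuir fit.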
For orientation: Surface plasmon resonance follows binding to a sensor surface in real time, without labels.

pIC50, pKd, pKi: −log10 of the molar value.

T1 sequence (K9N7C7 854-2740 limits assumed): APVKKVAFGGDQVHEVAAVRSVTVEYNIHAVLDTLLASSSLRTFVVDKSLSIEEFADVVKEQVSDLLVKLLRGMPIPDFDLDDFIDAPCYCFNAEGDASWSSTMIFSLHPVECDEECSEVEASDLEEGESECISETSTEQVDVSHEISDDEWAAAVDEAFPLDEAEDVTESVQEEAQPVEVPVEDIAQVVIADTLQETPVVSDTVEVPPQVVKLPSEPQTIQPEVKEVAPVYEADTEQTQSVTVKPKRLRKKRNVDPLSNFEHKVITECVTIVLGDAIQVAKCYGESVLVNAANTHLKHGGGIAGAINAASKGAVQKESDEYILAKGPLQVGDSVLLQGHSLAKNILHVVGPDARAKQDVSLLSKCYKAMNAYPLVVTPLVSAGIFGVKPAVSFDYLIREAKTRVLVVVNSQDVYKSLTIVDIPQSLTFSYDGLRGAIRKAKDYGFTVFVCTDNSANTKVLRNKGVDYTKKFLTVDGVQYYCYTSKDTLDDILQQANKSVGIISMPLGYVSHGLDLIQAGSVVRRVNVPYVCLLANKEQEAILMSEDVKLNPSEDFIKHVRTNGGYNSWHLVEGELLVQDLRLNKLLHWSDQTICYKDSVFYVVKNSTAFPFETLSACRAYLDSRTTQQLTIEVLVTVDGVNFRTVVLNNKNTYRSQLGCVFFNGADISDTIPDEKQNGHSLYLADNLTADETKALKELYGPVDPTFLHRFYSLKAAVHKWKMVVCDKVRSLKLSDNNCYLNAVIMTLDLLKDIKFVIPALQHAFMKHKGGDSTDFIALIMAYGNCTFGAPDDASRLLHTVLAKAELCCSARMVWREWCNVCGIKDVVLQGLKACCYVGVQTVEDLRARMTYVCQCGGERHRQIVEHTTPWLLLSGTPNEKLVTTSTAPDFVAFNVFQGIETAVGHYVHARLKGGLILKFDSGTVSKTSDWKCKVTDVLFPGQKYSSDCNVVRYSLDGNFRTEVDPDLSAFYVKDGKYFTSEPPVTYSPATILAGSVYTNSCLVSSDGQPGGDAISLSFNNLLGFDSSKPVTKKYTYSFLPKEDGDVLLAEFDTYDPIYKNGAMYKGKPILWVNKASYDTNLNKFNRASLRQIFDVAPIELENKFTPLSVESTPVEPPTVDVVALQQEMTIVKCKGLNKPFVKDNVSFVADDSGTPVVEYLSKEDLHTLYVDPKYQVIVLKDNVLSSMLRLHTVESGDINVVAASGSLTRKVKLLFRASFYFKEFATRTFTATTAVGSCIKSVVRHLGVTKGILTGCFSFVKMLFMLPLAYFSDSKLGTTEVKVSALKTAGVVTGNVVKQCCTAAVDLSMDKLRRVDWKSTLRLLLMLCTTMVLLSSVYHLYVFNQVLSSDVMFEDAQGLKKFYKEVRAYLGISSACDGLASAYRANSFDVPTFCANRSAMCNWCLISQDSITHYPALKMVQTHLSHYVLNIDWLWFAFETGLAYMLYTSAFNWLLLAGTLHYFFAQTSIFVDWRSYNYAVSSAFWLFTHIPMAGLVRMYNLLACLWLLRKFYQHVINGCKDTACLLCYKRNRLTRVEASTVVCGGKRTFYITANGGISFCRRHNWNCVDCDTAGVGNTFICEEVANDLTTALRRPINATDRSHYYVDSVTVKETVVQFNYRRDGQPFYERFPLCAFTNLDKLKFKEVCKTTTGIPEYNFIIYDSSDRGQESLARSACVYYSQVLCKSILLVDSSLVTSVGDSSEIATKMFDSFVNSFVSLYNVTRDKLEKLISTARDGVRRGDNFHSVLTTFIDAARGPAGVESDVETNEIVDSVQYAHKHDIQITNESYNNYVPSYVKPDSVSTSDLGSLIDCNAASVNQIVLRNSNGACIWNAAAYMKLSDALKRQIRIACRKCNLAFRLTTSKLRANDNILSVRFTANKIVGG

The term pKi denotes −log10 of the Ki, conventionally taken in molar units. Usually pIC50 stands for the IC50 on a negative log10 scale, so that one unit is a factor of ten. The low end stands for a large IC50, the high end for a small IC50. As usually defined, the pKd is −log10 of the Kd, conventionally taken in molar units. `O=C(NC1=CC=CC2C(=O)C=C(c3nn[nH]n3)OC12)c1ccc(OCCCCc2ccccc2)cc1` (stereo not drawn) [ONO-1078]: the pKi in experiment [1] is 3.90. This molecule had a pIC50 in experiment [2] of 4.60. In addition, the pKd in experiment [3] is 4.85.
